# In ChEMBL document CHEMBL2086280, “Structure and bioactivity of steroidal saponins isolated from the roots of Chamaelirium luteum (false unicorn)” (J Nat Prod, 2012):
# Legend:
# [1] = test system: K562; experiment: Cytotoxicity against human K562 cells after 6 days by MTS assay; details: K562, 144 h
# [2] = test system: MM96L; experiment: Cytotoxicity against human MM96L cells after 6 days by SRB assay; assay type: functional, cell-based; details: 144 h
# Outline: (§1)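 Seeded at 3000−5000 cells/well and exposed for 6 days to compounds diluted from 10 mg/mL DMSO stocks. The top final concentration was 50 μg/mL, carrying 0.5% DMSO final. Cells were ethanol-fixed and stained with sulforhodamine, with absorbance read at 540 nm against untreated controls. IC50 was interpolated from plots of percent control absorbance versus dose.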
# [3] = test system: MCF7; experiment: Cytotoxicity against human MCF7 cells after 6 days by SRB assay; assay type: functional, cell-based; details: MCF7, 144 h
# Outline: as §1
# [4] = test system: HT-29; experiment: Cytotoxicity against human HT-29 cells after 6 days by SRB assay; assay type: functional, cell-based; details: HT-29, 144 h
# Outline: as §1
# [5] = test system: NFF; experiment: Cytotoxicity against human NFF cells after 6 days by SRB assay; assay type: cell-based; details: 144 h
# Outline: as §1
# [6] = test system: HeLa; experiment: Cytotoxicity against human HeLa cells after 6 days by SRB assay; assay type: functional, cell-based; details: 144 h
# Outline: as §1
Structure (SMILES),IC50 [1],IC50 [2],IC50 [3],IC50 [4],IC50 [5],IC50 [6]
C[C@@H](CO)CC[C@H](O)[C@@H](C)[C@H]1[C@@H](O)C[C@H]2[C@@H]3CC=C4C[C@@H](O)CC[C@]4(C)[C@H]3CC[C@]12C,> 50 µg/mL,> 50 µg/mL,> 50 µg/mL,> 50 µg/mL,> 50 µg/mL,> 50 µg/mL
C[C@@H](CO)CC[C@H](O)[C@@H](C)[C@H]1[C@@H](O)C[C@H]2[C@@H]3CC=C4C[C@@H](O)CC[C@]4(C)[C@H]3[C@H](O)C[C@]12C [HELOGENIN],> 50 µg/mL,> 50 µg/mL,> 50 µg/mL,> 50 µg/mL,> 50 µg/mL,> 50 µg/mL
C[C@@H]1CC[C@@]2(OC1)O[C@H]1C[C@H]3[C@@H]4CC=C5C[C@@H](O)CC[C@]5(C)[C@H]4CC[C@]3(C)[C@H]1[C@@H]2C [DISOGENIN],> 50 µg/mL,> 50 µg/mL,> 50 µg/mL,> 50 µg/mL,> 50 µg/mL,> 50 µg/mL
CC(C)[C@H](O)[C@H](O)C[C@@H](C)[C@H]1[C@@H](O[C@@H]2O[C@H](CO)[C@@H](O)[C@H](O)[C@H]2O)C[C@H]2[C@@H]3CC(=O)[C@H]4C[C@@H](O[C@@H]5O[C@H](CO[C@@H]6O[C@H](CO)[C@@H](O)[C@H](O)[C@H]6O)[C@@H](O)[C@H](O)[C@H]5O)CC[C@]4(C)[C@H]3CC[C@]12C,> 50 µg/mL,> 50 µg/mL,> 50 µg/mL,> 50 µg/mL,> 50 µg/mL,> 50 µg/mL
CC(C)[C@H](O)[C@H](O)C[C@@H](C)[C@H]1[C@@H](O)C[C@H]2[C@@H]3C[C@@H](O)[C@H]4C[C@@H](O[C@@H]5O[C@H](CO[C@@H]6O[C@H](CO)[C@@H](O)[C@H](O)[C@H]6O)[C@@H](O)[C@H](O)[C@H]5O)CC[C@]4(C)[C@H]3CC[C@]12C [CHAMAELIROSIDE A],> 50 µg/mL,> 50 µg/mL,> 50 µg/mL,> 50 µg/mL,> 50 µg/mL,> 50 µg/mL
CC(C)[C@H](O[C@@H]1O[C@H](C)[C@H](O)[C@H](O)[C@H]1O)[C@H](O)C[C@@H](C)[C@H]1[C@@H](O)C[C@H]2[C@@H]3CC(=O)[C@H]4C[C@@H](O[C@@H]5O[C@H](CO[C@@H]6O[C@H](CO)[C@@H](O)[C@H](O)[C@H]6O)[C@@H](O)[C@H](O)[C@H]5O)CC[C@]4(C)[C@H]3CC[C@]12C,> 50 µg/mL,> 50 µg/mL,> 50 µg/mL,> 50 µg/mL,> 50 µg/mL,> 50 µg/mL
CC(C)[C@H](O)[C@H](O)C[C@@H](C)[C@H]1[C@@H](O)C[C@H]2[C@@H]3CC(=O)[C@H]4C[C@@H](O[C@@H]5O[C@H](CO[C@@H]6O[C@H](CO)[C@@H](O)[C@H](O)[C@H]6O)[C@@H](O)[C@H](O)[C@H]5O)CC[C@]4(C)[C@H]3CC[C@]12C,> 50 µg/mL,> 50 µg/mL,> 50 µg/mL,> 50 µg/mL,> 50 µg/mL,> 50 µg/mL
CC(C)[C@H](O)[C@H](O)C[C@@H](C)[C@H]1[C@@H](O[C@@H]2O[C@H](CO)[C@@H](O)[C@H](O)[C@H]2O)C[C@H]2[C@@H]3C[C@@H](O)[C@H]4C[C@@H](O[C@@H]5O[C@H](CO[C@@H]6O[C@H](CO)[C@@H](O)[C@H](O)[C@H]6O)[C@@H](O)[C@H](O)[C@H]5O)CC[C@]4(C)[C@H]3CC[C@]12C [CHAMAELIROSIDE E],> 50 µg/mL,> 50 µg/mL,> 50 µg/mL,> 50 µg/mL,> 50 µg/mL,> 50 µg/mL
CC(=O)OC[C@H](C)CC[C@@H](OC(C)=O)[C@@H](C)[C@H]1[C@@H](OC(C)=O)C[C@H]2[C@@H]3CC=C4C[C@@H](OC(C)=O)CC[C@]4(C)[C@H]3CC[C@]12C,8.5 µg/mL,4.5 µg/mL,7.5 µg/mL,6.5 µg/mL,13 µg/mL,13 µg/mL
C[C@@H](CO)CC[C@@H](O)[C@@H](C)[C@H]1[C@@H](O)C[C@H]2[C@@H]3CC=C4C[C@@H](O)CC[C@]4(C)[C@H]3CC[C@]12C,> 50 µg/mL,> 50 µg/mL,> 50 µg/mL,> 50 µg/mL,> 50 µg/mL,> 50 µg/mL
CC(C)[C@H](O[C@@H]1O[C@H](C)[C@H](O)[C@H](O)[C@H]1O)[C@H](O)C[C@@H](C)[C@H]1[C@@H](O)C[C@H]2[C@@H]3C[C@@H](O)[C@H]4C[C@@H](O[C@@H]5O[C@H](CO[C@@H]6O[C@H](CO)[C@@H](O)[C@H](O)[C@H]6O)[C@@H](O)[C@H](O)[C@H]5O)CC[C@]4(C)[C@H]3CC[C@]12C [CHAMAELIROSIDE B],> 50 µg/mL,> 50 µg/mL,> 50 µg/mL,> 50 µg/mL,> 50 µg/mL,> 50 µg/mL
C[C@H](CC[C@H](O)[C@@H](C)[C@H]1[C@@H](O)C[C@H]2[C@@H]3CC=C4C[C@@H](O[C@@H]5O[C@H](CO)[C@@H](O)[C@H](O)[C@H]5O)CC[C@]4(C)[C@H]3[C@H](O)C[C@]12C)CO[C@@H]1O[C@H](CO)[C@@H](O)[C@H](O)[C@H]1O [HELOSIDE A],> 50 µg/mL,> 50 µg/mL,> 50 µg/mL,> 50 µg/mL,> 50 µg/mL,> 50 µg/mL
CC(=O)O[C@@H]1[C@H](O)[C@@H](O)[C@H](O[C@@H](C(C)C)[C@H](O)C[C@@H](C)[C@H]2[C@@H](O)C[C@H]3[C@@H]4C[C@@H](O)[C@H]5C[C@@H](O[C@@H]6O[C@H](CO[C@@H]7O[C@H](CO)[C@@H](O)[C@H](O)[C@H]7O)[C@@H](O)[C@H](O)[C@H]6O)CC[C@]5(C)[C@H]4CC[C@]23C)O[C@@H]1C [CHAMAELIROSIDE C],> 50 µg/mL,> 50 µg/mL,> 50 µg/mL,> 50 µg/mL,> 50 µg/mL,> 50 µg/mL
CC(=O)O[C@H]1CC[C@@]2(C)C(=CC[C@H]3[C@@H]4C[C@H](OC(C)=O)[C@H]([C@H](C)C(=O)CC[C@@H](C)CO)[C@@]4(C)CC[C@@H]32)C1,1.7 µg/mL,1 µg/mL,0.8 µg/mL,0.8 µg/mL,2 µg/mL,2.8 µg/mL
CC(C)[C@H](O)[C@H](O)C[C@@H](C)[C@H]1[C@@H](O)C[C@H]2[C@@H]3C[C@@H](O)[C@H]4C[C@@H](O)CC[C@]4(C)[C@H]3CC[C@]12C,7 µg/mL,8.5 µg/mL,13 µg/mL,11 µg/mL,22 µg/mL,12 µg/mL
CC(=O)OC[C@H](C)CC[C@H](OC(C)=O)[C@@H](C)[C@H]1[C@@H](OC(C)=O)C[C@H]2[C@@H]3CC=C4C[C@@H](OC(C)=O)CC[C@]4(C)[C@H]3CC[C@]12C,4.5 µg/mL,3.5 µg/mL,11 µg/mL,4.5 µg/mL,12 µg/mL,16 µg/mL
CC(C)[C@H](O)[C@H](O)C[C@@H](C)[C@H]1[C@@H](O)C[C@H]2[C@@H]3CC(=O)[C@H]4C[C@@H](O)CC[C@]4(C)[C@H]3CC[C@]12C,5 µg/mL,4.5 µg/mL,15 µg/mL,13 µg/mL,17 µg/mL,15 µg/mL
CC(C)[C@@H]1OC(C)(C)O[C@@H]1C[C@@H](C)[C@H]1[C@@H](O)C[C@H]2[C@@H]3C[C@@H](O)[C@H]4C[C@@H](O)CC[C@]4(C)[C@H]3CC[C@]12C,8.5 µg/mL,5 µg/mL,5 µg/mL,3.5 µg/mL,10 µg/mL,4.3 µg/mL
